High-throughput results as filed in PubChem BioAssay.
A selection: hits, their analogues and other compounds. The true share with any hit is near 2.6%.
esBAF inh: Bmi1 luciferase reporter increase in mESCs, primary screen, esBAF inhibitor project, mouse ES cells, Bmi1 luciferase knock-in, single point. 24 h; 100% = twice the neutral-well signal. reporter increase, % at 12.5 µM. 2% of 350,000 active. AID 602393, 2012; in the data active means activation above about 40%;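 further: 0% = median of the plate's neutral control wells and 100% = double that signal; a rise in the Bmi1 reporter signal indicates esBAF inhibition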
ARFGAP1 inh: inhibitors of rat ARFGAP1 GAP activity, primary screen, biochemical, fluorescence polarization, GDP tracer. ADP-ribosylation factor GTPase-activating protein 1 (Rattus norvegicus), Q62848. Arfgap1-stimulated ARF1 GTP hydrolysis, GDP FP detection. inhibition, % at 16.5 µM. 0.26% of 360,000 active. AID 651572, 2012;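 active means inhibition above a per-plate limit, mean inhibition of low control wells plus 3 SD, cut at about 25% in these data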;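 further: 0% = DMSO wells with enzyme and 100% = wells lacking Arfgap1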
Target sequence (Q62848 1-136 limits assumed): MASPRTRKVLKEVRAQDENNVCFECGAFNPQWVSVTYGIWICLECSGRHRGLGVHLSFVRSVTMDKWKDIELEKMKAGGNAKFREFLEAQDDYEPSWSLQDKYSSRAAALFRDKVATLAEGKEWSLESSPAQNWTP
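material = rat Arfgap1 catalytic domain, aa 1-136 | also added = human ARF1(Δ1-17)-GTP substrate | compound dosing = one concentration, 16.5 µM, DMSO 1.26% | times = GTP hydrolysis reaction 2 h at 25 °C | measured by = FP, GDP Alexa 633 tracer displaced from anti-GDP antibody, 620/688 nm | evaluation = percent inhibition of Arfgap1-stimulated GTP hydrolysis | replication = single well per compound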
SMARCA2 act: SMARCA2 (BRM) function activators, primary screen, cell-based, luminescence, high throughput. activation, % at 9.1 µM. 1% of 370,000 active. MG213 cells, MMTV-luciferase reporter, dexamethasone, overnight; in the data active means activation above about 7.8%;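 further: 0% = vehicle wells and 100% = reference activator wells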
ASAP1 GAP inh: inhibitors of human ASAP1 ArfGAP activity, primary screen, biochemical, fluorescence polarization | Arf-GAP with SH3 domain, ANK repeat and PH domain-containing protein 1 (Homo sapiens), … | ASAP1-stimulated ARF1 GTP hydrolysis, GDP FP detection | inhibition, % at 16.5 µM | 0.19% of 360,000 active; in the data active means inhibition above about 25%;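 further: 0% = vehicle with enzyme and substrate and 100% = no enzyme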
Numbers without * were called inactive; x = no result shown.

SMILES	esBAF inh	ARFGAP1 inh	SMARCA2 act	ASAP1 GAP inh
O=C(C1CC1)N1CC[C@@H]2[C@@H](CO)Nc3ccc(-c4cccc(F)c4)cc3[C@@H]21	-6	x	x	x
CCCOC1CCCN(C(=O)c2cc(COc3c(F)cccc3F)on2)C1 (configuration not stated)	89*	2	5	-8
CCCC#Cc1ccc2c(c1)O[C@@H](CN(C)CCC)[C@@H](C)CN([C@@H](C)CO)S2(=O)=O	-3	x	x	x
COCC(=O)N1CC[C@@H]2[C@@H](CO)Nc3ccc(-c4cccc(C(=O)N(C)C)c4)cc3[C@@H]21	0	x	x	x
O=C(O)c1cc(N/N=C/C=C/c2ccccc2)ccc1Cl	90*	-7	2	-14
O=c1c2ccccc2nnn1CSc1nnc2ccccn12	47*	7	4	6
Cc1oc(C(C)(C)C)cc1C(=O)Nc1ccc2c(c1)OCCO2	44*	4	4	-12
Cc1csc(NC(=O)c2cc3c(s2)-c2ccccc2OC3)n1	86*	-1	-2	10
C[C@H](CO)N1C[C@H](C)[C@@H](CN(C)CC2CCCCC2)Oc2ccc(NC(=O)CCCN(C)C)cc2CC1=O	2	x	x	x
COc1ccc(C(=O)NCCn2cc(SCC(=O)N3CCOCC3)c3ccccc32)cc1	42*	5	-3	-4
CCOC(=O)CCSc1nc(C)c2cc(C)c(C)cc2n1	12	-2	3	-14
C[C@@H]1CN([C@H](C)CO)C(=O)Cc2cc(NC(=O)c3ccncc3)ccc2O[C@H]1CN(C)S(=O)(=O)c1ccccc1	6	x	x	x
CCOC(=O)c1ccc(NCc2nc3ccccc3[nH]2)cc1	50*	7	1	9
NC(=O)c1cc2ccc(O)cc2oc1=Nc1ccccc1	31	9	7.9*	-2
CO[C@@H]1CN(C)C(=O)c2cc(NC(=O)Nc3ccc(Cl)c(Cl)c3)ccc2OC[C@H](C)NC[C@@H]1C	0	x	x	x
CN(CCc1ccccc1)C(=O)c1cc(COc2ccc(F)cc2Cl)on1	43*	-4	7	9
Nc1n[nH]c(N)c1N=Nc1cccc(C(F)(F)F)c1	51*	-4	0	-3
Cc1ccc2nc(SCc3nc4ccccc4c(=O)[nH]3)[nH]c2c1	51*	-2	8	5
COc1ccc(CC(=O)Nc2ccc(S(=O)(=O)Nc3nccs3)cc2)cc1	-4	3	0	-10
COc1ccc(C(=O)C[n+]2cn(C(F)F)c3ccccc32)c(F)c1	52*	-7	4	-9
CCCOc1ccc(-c2c(=O)n(O)c3ccccc3[n+]2[O-])cc1	50*	11	4	-2
O=S(=O)(N[C@H]1CC[C@H](CCn2cc(-c3ccccn3)nn2)O[C@@H]1CO)c1cccc(Cl)c1	-4	x	x	x
c1nc(C2CCCCC2)cc2cc3c(cc12)OCO3	51*	4	2	2
C[C@@H]1CN([C@@H](C)CO)C(=O)Cc2cc(NC(=O)Nc3ccccc3)ccc2O[C@H]1CN(C)C(=O)Nc1cccc2ccccc12	-2	x	x	x
O=c1sc(Nc2ccccc2)nc2ccsc12	82*	2	7	-9
SMILES	esBAF inh	ARFGAP1 inh	SMARCA2 act	ASAP1 GAP inh
C[C@H]1CN([C@@H](C)CO)C(=O)CCCn2nncc2CO[C@@H]1CN(C)C(=O)Nc1cccc(F)c1	-2	x	x	x
O=C(Nc1ccc(Cl)cc1)c1csc(COCCO)n1	53*	14	5	8
Oc1ccc(C=Nc2ccccc2-c2nc3ccccc3[nH]2)c(O)c1	x	7	4	1
N#Cc1c(SCC(=O)Nc2ccc(Cl)cc2Cl)sc2c(O)cc(=O)[nH]c12	-4	8	7.8*	-10
CNC(=O)C[C@H]1CC[C@@H]2[C@H](COc3ccc(NC(=O)c4ccc(C(F)(F)F)cc4)cc3C(=O)N2C)O1	7	x	x	x
Cc1ccc(NC(=O)c2ccc([N+](=O)[O-])cc2)cc1S(=O)(=O)N(C)C	49*	1	1	5
Cc1ccc(OCc2cc(C(=O)N3CCN(C4CCCCC4)CC3)no2)cc1C	55*	4	4	-3
CCCCc1nc2cc(C(=O)NC(C)c3cnn(C)c3)ccc2o1 (configuration not stated)	61*	-1	4	-4
C[C@@H]1CN([C@H](C)CO)C(=O)c2cc(NS(=O)(=O)c3ccccc3)ccc2O[C@@H](C)CCCCO[C@@H]1CN(C)CC1CC1	9	x	x	x
O=C(NCC1CC1)[C@@H]1[C@@H](CO)[C@@H]2Cn3c(ccc(-c4ccccc4F)c3=O)[C@H]1N2Cc1ccncc1	-6	x	x	x
O=C(C[C@H]1C=C[C@@H](NC(=O)c2ccncc2)[C@@H](CO)O1)NCC1CCCCC1	-1	x	x	x
CC(=O)c1ccc(CCCc2ccc(C(C)=O)cc2)cc1	x	17	0	7
C[C@@H]1CN([C@@H](C)CO)C(=O)c2cc(NC(=O)Nc3ccc(F)cc3)ccc2O[C@@H]1CN(C)C(=O)Nc1ccc(C(F)(F)F)cc1	6	x	x	x
